Assay [1] relates to Staphylococcus aureus. Kind of assay: Antimicrobial activity against methicillin-resistant Staphylococcus aureus CCARM 3696 by radial diffusion assay incubated with trypsin. Type of assay: functional, organism-based.
The subject of the next assay is Escherichia coli. Kind of assay: Antimicrobial activity against Escherichia coli KCTC 1039 after 18 hrs by broth dilution method. The conditions noted are these: KCTC 1039, 18 h. It is filed as functional. An outline of the steps: (§1)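 Broth microdilution following CLSI recommendations. Bacteria were grown overnight to stationary phase in Mueller-Hinton broth, then diluted in fresh MHB to 2 × 10^5 CFU/ml. Peptide or antibiotic stocks of 640 μg/ml in 0.01% acetic acid were serially 2-fold diluted to 10 μg/ml, and each was added to the bacterial suspension at 11 μl per 100 μl. Plates were incubated 18 h at 37°C. MIC was taken as the lowest concentration giving no visible turbidity, in triplicate.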
Background: Broth dilution looks for growth in wells or tubes with falling amounts of substance.

A further assay deals with Pseudomonas aeruginosa. The experiment in a line: Antimicrobial activity against multidrug-resistant Pseudomonas aeruginosa CCARM 2161 after 18 hrs by broth dilution method. Type of assay: functional. Particulars: CCARM 2161, 18 h. An outline of the steps:
(§2)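 Broth dilution per CLSI. Bacteria were grown overnight to stationary phase in Mueller-Hinton broth and diluted in fresh MHB to 2 × 10^5 CFU/ml. Stocks at 640 μg/ml in 0.01% acetic acid were 2-fold serially diluted to 10 μg/ml, and 11 μl was added to 100 μl of bacteria. After 18 h at 37°C, MIC was the lowest concentration with no visible turbidity. Run in triplicate.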

The subject of another assay is Salmonella enterica. Kind of assay: Antimicrobial activity against Salmonella enterica KCTC 2930 after 18 hrs by broth dilution method. Type of assay: functional. The conditions noted are these: KCTC 2930, 18 h. An outline of the steps:
as §1

The next assay relates to Bacillus subtilis. Kind of assay: Antimicrobial activity against Bacillus subtilis KCTC 2213 after 18 hrs by broth dilution method. It is filed as functional. Particulars: KCTC 2213, 18 h. An outline of the steps: as §1
In a further assay the test system is Enterococcus faecium. The experiment in a line: Antimicrobial activity against vancomycin-resistant Enterococcus faecium CCARM 5028 after 18 hrs by broth dilution method. Type of assay: functional. Particulars: CCARM 5028, 18 h. An outline of the steps:
as §2

The test system of a further assay is Klebsiella oxytoca. Kind of assay: Antimicrobial activity against Klebsiella oxytoca KCTC 1686 after 18 hrs by broth dilution method. Particulars: KCTC 1686, 18 h. Type of assay: functional. An outline of the steps:
as §1

Assay [2] concerns Staphylococcus aureus. Kind of assay: Antimicrobial activity against methicillin-resistant Staphylococcus aureus CCARM 3696 after 18 hrs by broth dilution method. Type of assay: functional. Particulars: CCARM 3696, 18 h. An outline of the steps:
as §2

For a further assay, the system named is Citrobacter freundii. The experiment in a line: Antimicrobial activity against Citrobacter freundii KCTC 2359 after 18 hrs by broth dilution method. The conditions noted are these: KCTC 2359, 18 h. Type of assay: functional. An outline of the steps:
as §1

Another assay concerns Listeria monocytogenes. The experiment in a line: Antimicrobial activity against Listeria monocytogenes KCTC 19111 after 18 hrs by broth dilution method. Type of assay: functional. Particulars: KCTC 19111, 18 h. An outline of the steps:
as §1

For another assay, the system named is Micrococcus luteus. Kind of assay: Antimicrobial activity against Micrococcus luteus KCTC 9341 after 18 hrs by broth dilution method. It is filed as functional. Particulars: KCTC 9341, 18 h. An outline of the steps: as §1

Values after ≈ are worked out from the molar mass of the structure shown. Active and inactive are the calls of the source. Numbered stars: 1 amine (or outer) side, 2 acyl side, 3 side chain; on linkers, the order of the positions; unused ones are H or OH. Bridge positions count the residues as written; N and C are the ends. Square brackets hold non-standard residues; d marks the D form. Peptide text beside a SMILES is read from it. I, II: the chains in the order shown. Gly(αS-SH) = O=C([C@@H](N[*:1])S[*:3])[*:2]; Nva(4-oxo) = CC(=O)C[C@H](N)C(=O)O Some results are limits rather than exact numbers.

For the compound `CC(C)C[C@H](NC(=O)CNC(=O)[C@H](Cc1cnc[nH]1)NC(=O)[C@H](Cc1cnc[nH]1)NC(=O)[C@H](CC(C)C)NC(=O)[C@H](CC(C)C)NC(=O)[C@H](C)NC(=O)[C@H](CC(N)=O)NC(=O)[C@H](CC(C)C)NC(=O)[C@H](Cc1c[nH]c2ccccc12)NC(=O)[C@@H](N)CCCCN)C(=O)N[C@@H](CC(N)=O)C(=O)N[C@@H](CSSC[C@H](NC(=O)[C@H](CC(N)=O)NC(=O)[C@H](CC(C)C)NC(=O)CNC(=O)[C@H](Cc1cnc[nH]1)NC(=O)[C@H](Cc1cnc[nH]1)NC(=O)[C@H](CC(C)C)NC(=O)[C@H](CC(C)C)NC(=O)[C@H](C)NC(=O)[C@H](CC(N)=O)NC(=O)[C@H](CC(C)C)NC(=O)[C@H](Cc1c[nH]c2ccccc12)NC(=O)[C@@H](N)CCCCN)C(=O)N[C@@H](C)C(=O)N[C@@H](CCCCN)C(=O)NCC(=O)N[C@H](C(=O)N[C@@H](CC(C)C)C(=O)N[C@@H](C)C(N)=O)C(C)C)C(=O)N[C@@H](C)C(=O)N[C@@H](CCCCN)C(=O)O` (I: H-KWLNALLHHGLNCAKGVLA-NH2 / II: H-KWLNALLHHGLNCAK-OH; disulfide I:13-II:13), the outcome with Staphylococcus aureus [1] was Active.
Same read-out and setting: with `CC(C)C[C@H](NC(=O)CNC(=O)[C@H](Cc1cnc[nH]1)NC(=O)[C@H](Cc1cnc[nH]1)NC(=O)[C@H](CC(C)C)NC(=O)[C@H](CC(C)C)NC(=O)[C@H](C)NC(=O)[C@H](CC(N)=O)NC(=O)[C@H](CC(C)C)NC(=O)[C@H](Cc1c[nH]c2ccccc12)NC(=O)[C@@H](N)CCCCN)C(=O)N[C@@H](CC(N)=O)C(=O)N[C@@H](CSSC[C@H](NC(=O)[C@H](CC(N)=O)NC(=O)[C@H](CC(C)C)NC(=O)CNC(=O)[C@H](Cc1cnc[nH]1)NC(=O)[C@H](Cc1cnc[nH]1)NC(=O)[C@H](CC(C)C)NC(=O)[C@H](CC(C)C)NC(=O)[C@H](C)NC(=O)[C@H](CC(N)=O)NC(=O)[C@H](CC(C)C)NC(=O)[C@H](Cc1c[nH]c2ccccc12)NC(=O)[C@@H](N)CCCCN)C(=O)N[C@@H](C)C(=O)N[C@@H](CCCCN)C(=O)O)C(=O)N[C@@H](C)C(=O)N[C@@H](CCCCN)C(=O)O` (I: H-KWLNALLHHGLNCAK-OH / II: H-KWLNALLHHGLNCAK-OH; disulfide I:13-II:13) the entry was “Active”.
As for `CC(C)C[C@H](NC(=O)CNC(=O)[C@H](Cc1cnc[nH]1)NC(=O)[C@H](Cc1cnc[nH]1)NC(=O)[C@H](CC(C)C)NC(=O)[C@H](CC(C)C)NC(=O)[C@H](C)N)C(=O)N[C@@H](CC(N)=O)C(=O)N[C@@H](CSSC[C@H](NC(=O)[C@H](CC(N)=O)NC(=O)[C@H](CC(C)C)NC(=O)CNC(=O)[C@H](Cc1cnc[nH]1)NC(=O)[C@H](Cc1cnc[nH]1)NC(=O)[C@H](CC(C)C)NC(=O)[C@H](CC(C)C)NC(=O)[C@H](C)NC(=O)[C@H](CC(N)=O)NC(=O)[C@H](CC(C)C)NC(=O)[C@H](Cc1c[nH]c2ccccc12)NC(=O)[C@@H](N)CCCCN)C(=O)N[C@@H](C)C(=O)N[C@@H](CCCCN)C(=O)NCC(=O)N[C@H](C(=O)N[C@@H](CC(C)C)C(=O)N[C@@H](C)C(N)=O)C(C)C)C(=O)N[C@@H](C)C(=O)N[C@@H](CCCCN)C(=O)NCC(=O)N[C@H](C(=O)N[C@@H](CC(C)C)C(=O)N[C@@H](C)C(N)=O)C(C)C` (I: H-KWLNALLHHGLNCAKGVLA-NH2 / II: H-ALLHHGLNCAKGVLA-NH2; disulfide I:13-II:9), the MIC (in general, the smallest concentration in the dilution series that meets the test's criterion for growth inhibition) against Escherichia coli was 4 µg/mL (≈ 1.12 µM); against Pseudomonas aeruginosa, 8 µg/mL (≈ 2.24 µM); against Salmonella enterica, 4 µg/mL (≈ 1.12 µM); in the assay on Bacillus subtilis it was 4 µg/mL (≈ 1.12 µM); in the assay on Enterococcus faecium, 4 µg/mL (≈ 1.12 µM); against Klebsiella oxytoca, 4 µg/mL (≈ 1.12 µM). The MIC in the assay with Staphylococcus aureus [2] was determined as 8 µg/mL (≈ 2.24 µM); with Citrobacter freundii, 8 µg/mL (≈ 2.24 µM); against Listeria monocytogenes, 4 µg/mL (≈ 1.12 µM); in the assay on Micrococcus luteus it was 8 µg/mL (≈ 2.24 µM).
For `CO/N=C(\C(=O)N[C@@H]1C(=O)N2C(C(=O)O)=C(CSc3nc(=O)c(O)nn3C)CS[C@H]12)c1csc(N)n1` [CEFTRIAXONE], the MIC against Escherichia coli is under 1 µg/mL; against Pseudomonas aeruginosa, over 64 µg/mL; in the assay with Salmonella enterica it was 4 µg/mL (≈ 7.21 µM); against Bacillus subtilis it was under 1 µg/mL; in the assay on Enterococcus faecium it was over 64 µg/mL; in the assay on Klebsiella oxytoca, under 1 µg/mL. Moreover, the MIC was over 64 µg/mL against Staphylococcus aureus [2], 2 µg/mL (≈ 3.61 µM) against Citrobacter freundii, under 1 µg/mL in the assay with Listeria monocytogenes and 16 µg/mL (≈ 28.9 µM) in the assay on Micrococcus luteus.
With `CC(C)C[C@H](NC(=O)CNC(=O)[C@H](Cc1cnc[nH]1)NC(=O)[C@H](Cc1cnc[nH]1)NC(=O)[C@H](CC(C)C)NC(=O)[C@H](CC(C)C)NC(=O)[C@H](C)NC(=O)[C@H](CC(N)=O)NC(=O)[C@H](CC(C)C)NC(=O)[C@H](Cc1c[nH]c2ccccc12)NC(=O)[C@@H](N)CCCCN)C(=O)N[C@@H](CC(N)=O)C(=O)N[C@@H](CSS[C@H](NC(=O)[C@H](CC(N)=O)NC(=O)[C@H](CC(C)C)NC(=O)CNC(=O)[C@H](Cc1cnc[nH]1)NC(=O)[C@H](Cc1cnc[nH]1)NC(=O)[C@H](CC(C)C)NC(=O)[C@H](CC(C)C)NC(=O)[C@H](C)NC(=O)[C@H](CC(N)=O)NC(=O)[C@H](CC(C)C)NC(=O)[C@@H](N)Cc1c[nH]c2ccccc12)C(=O)N[C@@H](C)C(=O)N[C@@H](CCCCN)C(=O)O)C(=O)N[C@@H](C)C(=O)N[C@@H](CCCCN)C(=O)O` (I: H-KWLNALLHHGLNCAK-OH / II: H-WLNALLHHGLN[Gly(αS-SH)]AK-OH; disulfide I:13-II:12), the result in the assay with Staphylococcus aureus [1] was Active.
Still for that read-out and setting: with `CC(=O)C[C@H](NC(=O)[C@H](CC(C)C)NC(=O)CNC(=O)[C@H](Cc1cnc[nH]1)NC(=O)[C@H](Cc1cnc[nH]1)NC(=O)[C@H](CC(C)C)NC(=O)[C@H](CC(C)C)NC(=O)[C@H](C)NC(=O)[C@H](CC(N)=O)NC(=O)[C@H](CC(C)C)NC(=O)[C@@H](N)Cc1c[nH]c2ccccc12)C(=O)N[C@@H](CSSC[C@H](NC(=O)[C@H](CC(N)=O)NC(=O)[C@H](CC(C)C)NC(=O)CNC(=O)[C@H](Cc1cnc[nH]1)NC(=O)[C@H](Cc1cnc[nH]1)NC(=O)[C@H](CC(C)C)NC(=O)[C@H](CC(C)C)NC(=O)[C@H](C)NC(=O)[C@H](CC(N)=O)NC(=O)[C@H](CC(C)C)NC(=O)[C@@H](N)Cc1c[nH]c2ccccc12)C(=O)N[C@@H](C)C(=O)N[C@@H](CCCCN)C(=O)O)C(=O)N[C@@H](C)C(=O)N[C@@H](CCCCN)C(=O)O` (I: H-WLNALLHHGL[Nva(4-oxo)]CAK-OH / II: H-WLNALLHHGLNCAK-OH; disulfide I:12-II:12) the entry was “inactive”.
In the case of `CC(C)(O/N=C(\C(=O)N[C@@H]1C(=O)N2C(C(=O)[O-])=C(C[n+]3ccccc3)CS[C@H]12)c1csc(N)n1)C(=O)O` [CEFTAZIDIME], the MIC against Escherichia coli was under 1 µg/mL; in the assay with Pseudomonas aeruginosa, 4 µg/mL (≈ 7.32 µM); in the assay with Salmonella enterica it was over 64 µg/mL; with Bacillus subtilis, 4 µg/mL (≈ 7.32 µM); against Enterococcus faecium it was over 64 µg/mL; with Klebsiella oxytoca it was under 1 µg/mL. In addition, the MIC against Staphylococcus aureus [2] is over 64 µg/mL; in the assay with Citrobacter freundii, 8 µg/mL (≈ 14.6 µM); with Listeria monocytogenes, under 1 µg/mL; in the assay on Micrococcus luteus, over 64 µg/mL.
Regarding `C[C@H]1[C@H](NC(=O)/C(=N\OC(C)(C)C(=O)O)c2csc(N)n2)C(=O)N1S(=O)(=O)O` [AZTREONAM], the MIC with Escherichia coli was under 1 µg/mL; against Pseudomonas aeruginosa, 8 µg/mL (≈ 18.4 µM); with Salmonella enterica it was over 64 µg/mL; against Bacillus subtilis, over 64 µg/mL; in the assay with Enterococcus faecium it was over 64 µg/mL; with Klebsiella oxytoca it was under 1 µg/mL. The MIC in the assay with Staphylococcus aureus [2] was over 64 µg/mL; against Citrobacter freundii, 4 µg/mL (≈ 9.19 µM); with Listeria monocytogenes it was under 1 µg/mL; against Micrococcus luteus, over 64 µg/mL.
